Assay results reported in PubChem BioAssay.
Inconclusive results are not listed.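 Rule for the calls, unless noted: active = RAM network inhibition above 8.4% in each of two replicates, 3 SD over the compound average; inconclusive = above 8.4% inhibition in only one replicate; inactive = 8.4% inhibition or less in each replicate.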

Columns and labels:
[1] = S. cerevisiae growth inhibition in permissive medium (OD615), pilot counter-assay for S. cerevisiae lifespan shortening project, permissive growth control (AID 705;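 active = growth inhibition above 25% in both replicates, a cutoff set 3 SD above the mean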); details: OD615, 24 h, at 10 µM, active compounds read high
Outline: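 System: S. cerevisiae with engineered DeaD lifespan system. Medium: SC raffinose/galactose permissive medium. Doses: single compound dose of 10 µM, 0.25% DMSO final. Schedule: 24 h exposure, 30 °C. Measured by: OD615 turbidity read. Read-out: growth inhibition.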

[2] = S. cerevisiae growth inhibition in restrictive medium, OD615, pilot screen, restrictive growth control, yeast lifespan reduction project (AID 706;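 active = growth inhibition above a set limit, 3 SD over mean compound inhibition, in both replicates, cut at about 43% in these data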;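 note: modified DeaD lifespan yeast strain shifted to restrictive glucose medium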); details: OD615, 48 h, at 10 µM, active compounds read high
Outline: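 Assay system – genetically modified Saccharomyces cerevisiae, DeaD replicative lifespan assay strain · Medium – CSMM-D glucose medium · Doses – 10 µM compound, 0.25% DMSO · Times – 4 h pre-incubation, 48 h exposure at 30 °C · Signal – optical density at 615 nm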

[3] = doxorubicin toxicity protection in MRP-1 cells – H69AR cells, CellTiter-Glo, duplicate, MRP-1 activator project, pilot screen (AID 807;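 active = viability increase at or above a cutoff of the median across tested compounds plus 3 SD, cut at about 8.5% in these data, passing the limit was not always enough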;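 note: compound pretreatment 18-22 h then 72 h combined with doxorubicin; 0% = doxorubicin alone and 100% = vehicle without doxorubicin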); details: H69AR viability with doxorubicin, CellTiter-Glo luminescence; at 10 µM; active compounds read high
[4] = viability of HCT116 without oncogenic beta-catenin – human colon tumor cells, pilot screen (AID 823;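 active = cell viability at or below a set limit in both duplicate runs, the limit being the all-compound median minus 4 SD, cut at about 23% in these data, passing the limit was not always enough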;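 note: 0% = wells killed by 20 µM Hyamine and 100% = untreated DMSO cell wells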); details: HCT116 beta-catenin knockout viability, CellTiter-Glo, 60 h; at 10 µM; active compounds read low
[5] = viability of PTEN-null HCT116 cells – cell-based, HCT116 clonal line, CellTiter-Glo, pilot screen (AID 824;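 active = viability at or below 27.92% in each of two runs, the all-compound median minus 4 SD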;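 note: 0% = 20 µM Hyamine control and 100% = vehicle cell control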); details: HCT116 PTEN-deleted viability, 60 h, at 10 µM, active compounds read low
[6] = RAM pathway blockade in budding yeast – dse1pr::URA3 reporter, 5-FOA selection, pilot screen (AID 869;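 active = inhibition over a set limit, the all-compound mean plus 3 SD, in both replicate runs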;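 note: 0% = DMSO wells with no growth and 100% = 10 µM 1-NA-PP1 with full growth; RAM network block rescues cells from 5-FOA so hits raise OD615 growth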); details: S. cerevisiae dse1pr::URA3 5-FOA growth, OD615, 2 d; at 10 µM; active compounds read high; strain carries analog-sensitive mutant Cbk1 kinase
[7] = RAM signaling pathway blockade in yeast – S. cerevisiae, Pdr1DBD-CYC8 efflux-inhibited sensitized strain, primary screen (AID 1298);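 note: 0% = DMSO untreated cells without growth and 100% = 10 µM 1-NA-PP1 full growth; higher means more yeast growth rescued from 5-FOA killing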; details: S. cerevisiae cbk1-as DSE1-URA3 strain, 5-FOA growth OD615, 2 d; at 50 µM; active compounds read high

COc1cccc(C2=NOC(C(=O)N3CCN(C(=O)c4ccco4)CC3)C2)c1 (stereo not drawn)
inactive: growth inhibition [1] 5% | growth inhibition [2] -4.4% | viability increase [3] -2.95% | viability [4] 95.6% | viability [5] 95.2% | inhibition [6] -0.3% | RAM network inhibition [7] 0.01%

CC12CCC(C(=O)N3CCCc4ccccc43)(CC1=O)C2(C)C (stereo not drawn)
inactive: growth inhibition [1] -15% | growth inhibition [2] -2.7% | viability increase [3] -0.39% | viability [4] 83.6% | viability [5] 87.6% | inhibition [6] 0.94% | RAM network inhibition [7] 0.93%

CCN1C(=O)CC(N2CCN(c3ccc(Cl)cc3)CC2)C1=O (stereo not drawn)
inactive: growth inhibition [1] -18.6% | growth inhibition [2] -7.02% | viability increase [3] 1.46% | viability [4] 98% | viability [5] 94.6% | inhibition [6] 1.04% | RAM network inhibition [7] 4.19%

O=C(Nc1nccs1)c1ccc(Cl)s1
inactive: growth inhibition [1] -0.705% | growth inhibition [2] 4.79% | viability increase [3] 1.01% | viability [4] 96.3% | viability [5] 94.9% | inhibition [6] -0.025% | RAM network inhibition [7] -1.54%

COc1ccc(-c2oc(/N=C/N3CCOCC3)c(C#N)c2-c2ccc(OC)cc2)cc1
inactive: growth inhibition [1] -10.1% | growth inhibition [2] -18.7% | viability increase [3] -0.81% | viability [4] 88.6% | viability [5] 83.4% | inhibition [6] 2.25% | RAM network inhibition [7] 2.33%

CCn1ncc(C2=NOC(C(=O)Nc3c(C)nn(Cc4ccc(F)cc4)c3C)C2)c1C (stereo not drawn)
inactive: growth inhibition [1] -7.87% | growth inhibition [2] -11.5% | viability increase [3] 0.42% | viability [4] 93.5% | viability [5] 88.7% | inhibition [6] 1.59% | RAM network inhibition [7] 1.41%

CC(C)c1ccc(NC(=O)c2cnn(-c3ccccc3)c2NC(=O)c2ccco2)cc1
inactive: growth inhibition [1] -2.46% | growth inhibition [2] 0.43% | viability increase [3] -4.1% | viability [4] 89.7% | viability [5] 85.6% | inhibition [6] 1.9% | RAM network inhibition [7] 5.45%

Cc1ccccc1-c1nc(CN2CCC(C(=O)O)CC2)c(C)o1
inactive: growth inhibition [1] 1.1% | growth inhibition [2] -0.365% | viability increase [3] -0.95% | viability [4] 103% | viability [5] 93.9% | inhibition [6] 0% | RAM network inhibition [7] 0.11%

N#Cc1c2n(c3c(=O)n(Cc4ccc(Cl)cc4)cnc13)CCCC2
inactive: growth inhibition [1] -12.5% | growth inhibition [2] -5.03% | viability increase [3] 1.08% | viability [4] 93.8% | viability [5] 87% | inhibition [6] 0.755% | RAM network inhibition [7] 4.22%

COc1ccc(NC(C)=O)c2nc(C)c(C)nc12
inactive: growth inhibition [1] 7.39% | growth inhibition [2] -2.71% | viability increase [3] -3.32% | viability [4] 98% | viability [5] 93.9% | inhibition [6] 1.17% | RAM network inhibition [7] 1.29%

CCOC(=O)C1C(=O)CC(C)(O)C(C(=O)OCC)C1c1ccco1 (stereo not drawn)
inactive: growth inhibition [1] -11% | growth inhibition [2] -5.69% | viability increase [3] -1.04% | viability [4] 101% | viability [5] 103% | inhibition [6] 1.04% | RAM network inhibition [7] 2.45%

Cc1ccc(S(=O)(=O)Nc2ccc3nc(N)sc3c2)cc1
inactive: growth inhibition [1] 6.55% | growth inhibition [2] 13.4% | viability increase [3] -4.39% | viability [4] 82.6% | viability [5] 85.5% | inhibition [6] 0.19% | RAM network inhibition [7] 2.92%

CCS(=O)(=O)NCc1csc(-c2ccccc2)n1
inactive: growth inhibition [1] -0.375% | growth inhibition [2] -0.625% | viability increase [3] -2% | viability [4] 89.9% | viability [5] 87.5% | inhibition [6] 0.635% | RAM network inhibition [7] 5.48%

Cc1ccc(C)c(NC(=O)CSc2nnc(-c3ccccc3)n2N)c1
inactive: growth inhibition [1] -4.36% | growth inhibition [2] -8.22% | viability increase [3] -1.93% | viability [4] 109% | viability [5] 90.1% | inhibition [6] 1.5% | RAM network inhibition [7] 3.95%

CCOC(=O)Cn1c(=O)oc2cc(S(=O)(=O)Nc3cccc(C)c3)ccc21
inactive: growth inhibition [1] -5.58% | growth inhibition [2] -22.1% | viability increase [3] -0.66% | viability [4] 65.5% | viability [5] 79% | inhibition [6] 1% | RAM network inhibition [7] 2.63%

O=C(Cn1cc2c(n1)CCCC2)NCc1cccc(Cl)c1
inactive: growth inhibition [1] 4.46% | growth inhibition [2] 5.37% | viability increase [3] -0.45% | viability [4] 107% | viability [5] 99.3% | inhibition [6] 1.62% | RAM network inhibition [7] 3.09%

O=C(O)CC(C(=O)NC1CCCCC1)C1CCCO1 (stereo not drawn)
inactive: growth inhibition [1] -1.02% | growth inhibition [2] -15.1% | viability increase [3] -1.68% | viability [4] 98.3% | viability [5] 102% | inhibition [6] 0.36% | RAM network inhibition [7] 1.76%

O=C(NCC(c1cccnc1)N1CCN(c2ccccc2F)CC1)c1ccccc1 (stereo not drawn)
inactive: growth inhibition [1] -9.54% | growth inhibition [2] -2.34% | viability increase [3] -4.21% | viability [4] 88.5% | viability [5] 82.4% | inhibition [6] 1.75% | RAM network inhibition [7] 1.21%

O=C1C2ON(c3ccccc3)C(c3ccncc3)C2C(=O)N1c1ccc(N2CCOCC2)cc1 (stereo not drawn)
inactive: growth inhibition [1] -13.7% | growth inhibition [2] 0.35% | viability increase [3] -0.72% | viability [4] 104% | viability [5] 103% | inhibition [6] 2.51% | RAM network inhibition [7] 0.47%
